Most compounds without a hit are left out; they make up all but 3.6% or so of the library.
ZTA counter: blocks Epstein-Barr virus ZTA, an EBNA-1 counter-screen; P03206; ZTA-DNA binding, fluorescence polarization; inhibition, % at 11 µM; 0.15% of 320,000 active; in the data active = inhibition above about 33%
Target sequence (P03206 whole entry, looked up): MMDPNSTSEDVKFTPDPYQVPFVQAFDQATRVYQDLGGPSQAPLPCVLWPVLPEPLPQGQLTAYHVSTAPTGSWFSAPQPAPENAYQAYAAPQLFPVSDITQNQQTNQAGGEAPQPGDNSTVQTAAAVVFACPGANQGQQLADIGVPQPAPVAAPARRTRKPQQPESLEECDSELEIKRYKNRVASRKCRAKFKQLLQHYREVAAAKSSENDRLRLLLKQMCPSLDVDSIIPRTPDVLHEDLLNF
EBNA-1 inh: blocks EBNA-1 binding to DNA | AID 1950 | 0.34% of 300,000 active | EBNA-1 DNA binding, fluorescence polarization | inhibition, % at 14.8 µM; in the data active = inhibition above about 28%
NS3 helicase inh: blocks Hepatitis C virus NS3 helicase unwinding | NS3 helicase DNA unwinding, Cy5 molecular beacon fluorescence | inhibition, % at 10.9 µM | 0.56% of 290,000 active | AID 1800;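 active = inhibition above the mean of all tested compounds plus 3 SD, set per campaign, cut at about 35% in these data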;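 note: 0% = DMSO wells and 100% = thioflavine S control wells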
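System: NS3 helicase fragment of HCV / Schedule: 1 h at 25 °C / Control set: DMSO alone as 0% and 110 µM thioflavine S as 100% / Reagent: Cy5/quencher beacon DNA duplex and ATP to start / Technique: Cy5 fluorescence / Replication: singlicate / Evaluation: % inhibition of end-to-start signal ratio versus controls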
FID counter: fluorescent intercalator displacement, NS3 helicase counter-screen; inhibition, % at 7.9 µM; 0.17% of 290,000 active; DNA fluorescent intercalator displacement, fluorescence; AID 1845; in the data active = inhibition above about 37%;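 note: 0% = vehicle and 100% = reference compound; higher means more ethidium bromide displaced from hairpin DNA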
FGF22 binding: shifts melting point of recombinant human FGF22; 1.5% of 340,000 active; Q9HCT0; AID 651658; activity (Tm shift, normalised), % at 9.99 µM; recombinant FGF22 thermal shift, SYPRO orange fluorescence; percent of sucrose octasulfate shift, DMSO zero;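 active = mean Tm shift, scaled 0 neutral to 100 positive control, at about 1.3% or above, every replicate too, limit read from the data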
Target sequence (Q9HCT0 whole entry, looked up): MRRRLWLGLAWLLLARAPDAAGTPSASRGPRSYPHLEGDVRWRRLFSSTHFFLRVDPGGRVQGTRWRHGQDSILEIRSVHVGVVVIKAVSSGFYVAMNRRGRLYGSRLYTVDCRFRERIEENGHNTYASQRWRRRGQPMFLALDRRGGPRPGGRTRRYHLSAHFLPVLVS
NR3A LBD binder: NR3A (human) ligand-binding domain modulation; AID 1259313; 2.5% of 340,000 active; NR3A LBD differential scanning fluorimetry, Tm shift; 0% = protein alone, 100% = glycine-bound protein; Tm shift relative to glycine control, % at 25 µM;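 active = melting temperature shift of at least 10% of the positive control shift, at one fixed dose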
EBNA-1 inh conf: EBNA-1 (EBV) inhibition, confirmation | shares compounds with EBNA-1 inh | AID 2292 | 35% of 830 active | inhibition, % at 14.8 µM | Recombinant EBNA-1 DBD, Cy5-DNA fluorescence polarization;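 active = mean inhibition across replicates above a set limit taken from the earlier primary screen, cut at about 28% in these data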;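 note: plate controls were EBNA-1 protein with DMSO for no effect and wells lacking EBNA-1 for full effect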
ZTA DNA inh trip: counter-screen for EBNA-1 inhibitors: Epstein-Barr virus ZTA inhibitors, triplicate; AID 2328; 830 tested, under 10 active; shares compounds with EBNA-1 inh; Zta-ZRE DNA binding, Cy5 fluorescence polarization; inhibition, % at 11.1 µM;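 active = mean inhibition over triplicates above a set limit taken from the primary EBNA-1 screen, cut at about 37% in these data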;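 note: purified full length Zta protein with Cy5 labeled ZRE DNA probe; 0% = Zta with DMSO and 100% = wells lacking Zta protein; inhibitors lower polarization by freeing the labeled DNA probe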
Starred values were filed as active, the others as inactive; nt = no result given.

SMILES | ZTA counter | EBNA-1 inh | NS3 helicase inh | FID counter | FGF22 binding | NR3A LBD binder | EBNA-1 inh conf | ZTA DNA inh trip
CCCNC(=O)N1CC(=O)N2[C@H](CO)[C@H](c3ccc(-c4cccc(C)c4)cc3)[C@@H]2C1 | nt | nt | nt | nt | 1 | nt | nt | nt
CNC(=O)C[C@@H]1CC[C@H]2[C@@H](COc3ccc(NC(=O)c4ccc(F)cc4)cc3C(=O)N2C)O1 | nt | nt | nt | nt | 0 | nt | nt | nt
Cc1cc(NC(=O)COC(=O)c2oc3c(ccc4ccccc43)c2C)no1 | 17 | 50* | 0 | -1 | 0 | 0 | 56* | 4
COc1cccc(-c2ccc3c(c2)O[C@H](CN(C)C(=O)C2CCC2)[C@@H](C)CN([C@H](C)CO)S3(=O)=O)c1 | nt | nt | nt | nt | 0 | nt | nt | nt
O=C(NNC(=O)c1cccs1)c1ccc(Br)o1 | 7 | -4 | -10 | 0 | 0 | -1 | nt | nt
O=C(COC(=O)c1cccnc1Cl)c1ccc(Cl)s1 | nt | nt | nt | nt | 1 | 2 | nt | nt
CC(C)=CCn1c2ccc(NC(=O)NCc3ccc(F)cc3)cc2c(=O)n1C | nt | nt | nt | nt | 0 | nt | nt | nt
COc1cc(C(=O)NC2CC(C)(C)Cc3c2cnn3-c2ccccc2)cc(OC)c1OC (configuration not stated) | 2 | 32* | -1 | -43 | 0 | -1 | 34* | 1
CCOC(=O)C1=C(C)NC(=S)NC1c1ccc(C)s1 (configuration not stated) | -11 | -1 | -3 | -6 | 0 | 0 | nt | nt
C[C@H]1CN([C@@H](C)CO)C(=O)c2cc(N(C)C)ccc2O[C@@H]1CN(C)CC1CCCCC1 | nt | nt | nt | nt | 0 | nt | nt | nt
CC(=O)N1CCN=C1SCc1ccc(C(F)(F)F)cc1 | -9 | 41* | 9 | 3 | 0 | -1 | -9 | -2
CC(C)CC#Cc1cnc2c(c1)C(=O)N([C@H](C)CO)C[C@H](C)[C@H](CN(C)C(=O)c1cccnc1)O2 | nt | nt | nt | nt | 0 | nt | nt | nt
O=C(CSc1nc2ncc(Cl)cc2[nH]1)c1c[nH]c2ccccc12 | -14 | 31* | -11 | -1 | 0 | 6 | 18 | 8
COc1ccc(C(=O)Nc2ccc3c(c2)C(=O)NC3=O)cc1 | 10 | 33* | -4 | -3 | 0 | 0 | 26 | 5
COc1ccc(C)cc1NC(=S)NNC(=O)c1ccccc1Cl | 11 | 0 | 7 | -5 | nt | -4 | nt | nt
Cc1cc(C)c2cc(C#N)c(SCC(=O)Nc3ccc4c(c3)OCO4)nc2c1 | -2 | 32* | -1 | 2 | 1 | 0 | 50* | 1
CC(=O)NC(=S)Nc1ccc(NC(=S)NC(=O)/C=C/c2ccco2)cc1 | 1 | 43* | 12 | -6 | 0 | 4 | 32* | 15
C[C@@H]1CCCCO[C@@H](CN(C)C(=O)Nc2ccc(F)cc2)[C@H](C)CN([C@H](C)CO)C(=O)c2cc(NC(=O)Nc3ccc(F)cc3)ccc2O1 | nt | nt | nt | nt | 0 | nt | nt | nt
CC1CCCCC1NC(=O)C1CCC(CNS(=O)(=O)c2ccccc2)CC1 (configuration not stated) | -3 | 31* | -10 | -32 | 0 | 0 | 9 | 6
O=C(Cc1ccc(-n2cccc2)cc1)NCc1cccs1 | 0 | 32* | 1 | -1 | nt | -1 | 20 | 1
Cc1ccc(S(=O)(=O)N(C)C[C@H]2OCCCC[C@H](C)Oc3ccc(NS(=O)(=O)c4ccc(Cl)cc4)cc3C(=O)N([C@H](C)CO)C[C@H]2C)cc1 | nt | nt | nt | nt | 0 | nt | nt | nt
CCC(=O)N1CC2(C1)[C@H](c1ccccc1)[C@H](CO)N2CC1CCOCC1 | nt | nt | nt | nt | 0 | nt | nt | nt
C[C@H]1CN([C@@H](C)CO)C(=O)c2cc(NC(=O)CCCN(C)C)ccc2O[C@H]1CN(C)S(C)(=O)=O | nt | nt | nt | nt | 1 | nt | nt | nt
O=C1[C@H]2[C@@H](c3ccc(F)cc3)N3C(=O)N(c4cccc(F)c4)C(=O)[C@@]3(Cc3ccccc3)[C@H]2C(=O)N1C1CCCCC1 | 6 | 81* | nt | nt | 0 | -3 | 9 | -15
C[C@H](CO)N1C[C@H](C)[C@H](CN(C)C)Oc2ccc(NC(=O)CCN3CCOCC3)cc2C1=O | nt | nt | nt | nt | 0 | nt | nt | nt
SMILES | ZTA counter | EBNA-1 inh | NS3 helicase inh | FID counter | FGF22 binding | NR3A LBD binder | EBNA-1 inh conf | ZTA DNA inh trip
CCOC(=O)c1c(-c2ccc(C)o2)csc1NC(=O)CN1CCCCC1 | -19 | -11 | -3 | -18 | 0 | 2 | nt | nt
COc1cc(C(=O)Oc2ccc(/C=N/NC(=O)c3ccncc3)cc2)cc(OC)c1OC | 0 | 34* | -2 | -47 | 0 | -6 | -14 | -11
C=CCn1c(N)c(C(=O)OCCC)c2nc3ccccc3nc21 | -7 | -1 | 0 | -11 | nt | -3 | nt | nt
COc1cc2[nH]c(=O)n(Cc3ccccc3Cl)c(=O)c2cc1OC | -7 | 39* | -7 | 0 | nt | 1 | 22 | 3
COc1ccc(NC(=O)Nc2ccc(OC)cc2)cc1 | 4 | 54* | 0 | -12 | nt | 13* | 32* | 0
COc1ccc(NC(=O)c2ccc(OC(=S)N(C)c3ccc(OC)cc3)cc2)cc1 | 13 | 34* | 2 | 0 | nt | -13 | 19 | 8
COc1ccc(C(=O)N2C(=O)c3ccc(N)cc3C2=O)cc1 | -11 | 34* | -6 | 0 | 0 | 0 | 27 | -4
C=CCn1c(SCC(=O)NCc2ccco2)nc2sc(C)c(C)c2c1=O | -13 | 42* | 3 | -1 | 0 | 0 | 14 | 6
CCOC(=O)c1c(C)[nH]c(C(=O)OCC(=O)Nc2ccc(OC)c(Cl)c2)c1C | 22 | 94* | 3 | -1 | nt | -4 | 32* | -5
COC(=O)c1ccc2nc(NC(=O)CCS(=O)(=O)c3ccccc3)sc2c1 | 17 | 44* | 4 | -21 | 0 | -2 | 52* | 5
O=C(CCCCCn1c(=S)[nH]c2cc3c(cc2c1=O)OCO3)N1CCN(Cc2ccccc2)CC1 | -1 | 37* | -6 | -18 | nt | 3 | 69* | -3
NC(=O)c1ccccc1NC(=O)c1cccc(C(=O)Nc2ccccc2C(N)=O)n1 | 11 | 35* | nt | nt | 0 | 1 | 36* | 4
COc1ccc(S(N)(=O)=O)cc1C(=O)OCC(=O)Nc1sccc1C#N | nt | nt | nt | nt | 0 | -1 | nt | nt
CCC(=O)NC(=S)Nc1ccc(NC(=O)c2ccc(C)c([N+](=O)[O-])c2)cc1 | 1 | 43* | -17 | 7 | 0 | 34* | 33* | 5
CC(C)CNC(=S)N(Cc1ccco1)Cc1cc2cc3c(cc2[nH]c1=O)OCCO3 | 7 | 61* | 4 | -11 | nt | -4 | 2 | 17

Compound activity deposited in PubChem by several laboratories.
